This is an account of results in article PMC2766535 (Journal of separation science, 2009).

SMILES strings stand for the structures.

This assay addresses human serum albumin (HSA) (Homo sapiens, UniProt P02768). Briefly: frontal analysis, high-performance affinity chromatography on immobilized HSA. The assay is classed as binding. Put shortly: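 Fatty-acid-free HSA immobilized by Schiff base on diol silica (40 (± 2) mg HSA/g silica), packed in a 5 cm × 2.1 mm i.d. column. A column without HSA corrected for non-specific binding. Test compound (0.5 µM to 30 µM) in pH 7.4, 0.067 M potassium phosphate was applied at 0.5 mL/min, 37°C, until plateau. Detection at 260 nm; mean breakthrough times were used.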

Sequence of human serum albumin (HSA) (P02768 25-609): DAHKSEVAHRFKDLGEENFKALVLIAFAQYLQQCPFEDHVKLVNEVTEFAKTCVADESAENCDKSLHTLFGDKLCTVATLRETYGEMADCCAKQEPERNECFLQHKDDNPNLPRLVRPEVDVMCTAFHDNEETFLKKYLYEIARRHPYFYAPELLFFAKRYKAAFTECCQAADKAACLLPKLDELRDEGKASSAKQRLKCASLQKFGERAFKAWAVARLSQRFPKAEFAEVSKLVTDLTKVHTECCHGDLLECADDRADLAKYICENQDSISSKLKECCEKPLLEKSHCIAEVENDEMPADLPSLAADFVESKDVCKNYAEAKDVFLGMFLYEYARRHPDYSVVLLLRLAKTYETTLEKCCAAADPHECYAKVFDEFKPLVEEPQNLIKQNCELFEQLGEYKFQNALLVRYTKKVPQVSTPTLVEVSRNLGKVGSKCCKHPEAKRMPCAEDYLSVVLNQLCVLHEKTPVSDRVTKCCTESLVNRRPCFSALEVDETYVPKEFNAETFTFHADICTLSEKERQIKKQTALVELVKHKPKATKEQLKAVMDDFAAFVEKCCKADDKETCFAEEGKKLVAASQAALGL

What is called Kd is the equilibrium constant for the complex coming apart. `CC(=O)c1c[nH]c2ccccc12` [3-Acetylindole] gave a Kd of 12.8 µM. With `O=C(O)CCc1c[nH]c2ccccc12` [Indole-3-propionic acid] the figure was 9.09 µM; with `OCc1c[nH]c2ccccc12` [Indole-3-methanol], 8.33 µM; with `Cc1c[nH]c2ccccc12` [3-Methylindole], 18.9 µM. Compound `O=C(O)CCCc1c[nH]c2ccccc12` [Indole-3-butyric acid] showed an equilibrium dissociation constant (Kd) of 1.03 µM.
